Read-outs that look alike come from different tables or passages of the source.
Tests used:
multiple myeloma [1] = settings: twice weekly carfilzomib monotherapy 20/45 or 20/56 mg/m^2; cited from earlier work
multiple myeloma [2] = settings: twice weekly carfilzomib monotherapy 20/27 mg/m^2; cited from earlier work
[3] = Plasma pharmacokinetics of carfilzomib after 30-minute intravenous infusion; format: in vivo, human; settings: for AUClast / T1/2 (terminal elimination half-life): mean ± SD, SD; for Tmax: median (minimum-maximum)
Outline: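 Relapsed/refractory myeloma patients got a 30-min IV infusion of test compound with dexamethasone 40 mg. Plasma was sampled on Days 1 (20 mg/m2) and 15 (70 mg/m2) of Cycle 1: pre-infusion, 5 and 15 min after start, just before end, then 5, 15, 30 min and 1, 2, 4 h post-infusion. Per-patient parameters were summarised as mean ± SD, Tmax as median (min–max).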

[4] = Day 1 of Cycle 1, carfilzomib 20 mg/m^2 iv, N = 6
[5] = Day 15 of Cycle 1, carfilzomib 70 mg/m^2 iv, N = 5

AUClast [3, 4]: 355 ± 120 ng·h/mL
T1/2 (terminal elimination half-life) [3, 4]: 41 ± 15.1 min
Tmax [3, 4]: 0.575 (0.250‐0.617) h
AUClast [3, 5]: 1250 ± 285 ng·h/mL
T1/2 (terminal elimination half-life) [3, 5]: 54 ± 4.44 min
Tmax [3, 5]: 0.467 (0.250‐0.617) h
SMILES: CC(C)C[C@H](NC(=O)[C@H](CCc1ccccc1)NC(=O)CN1CCOCC1)C(=O)N[C@@H](Cc1ccccc1)C(=O)N[C@@H](CC(C)C)C(=O)[C@@]1(C)CO1 [carfilzomib]
ORR (multiple myeloma [1]): 57.1%
ORR (multiple myeloma [2]): 22.5%
